How the values were obtained:
[1] = system: PKB Ser 473 phosphorylation in NIH3T3 cells; assay: Western blot of serum-stimulated PKB Ser 473 phosphorylation; assay type: cell-based, mouse
type Iα PtdInsP kinase = assay: In vitro lipid kinase assay, type Iα PtdInsP kinase; assay type: biochemical, mouse
ecotropic MLV retrovirus = assay: Viral production assay; assay type: cell-based, human; details: 800 nM, TEFLY Mo producer cells
p110α = p110α (Bos taurus, UniProt P32871); assay: In vitro lipid kinase assay, GST-p110α; assay type: biochemical
NIH3T3 cells [2] = assay: In vivo measurement of phosphoinositide levels in 32P-labelled cells; assay type: cell-based, mouse; details: 800 nM
NIH3T3 cells [3] = assay: Lysotracker staining of swollen vesicles; assay type: cell-based, mouse; details: 800 nM 3 h, Lysotracker Red DND-99
Outline: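 NIH3T3 cells were exposed to test compound at 800 nM for 3 h. Lysotracker Red DND-99 (100 nM) was added to the medium for the final 0.5 h, and the acidotropic dye was imaged in the enlarged vesicles.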

NIH3T3 cells [4] = assay: Cell division and growth curves; assay type: cell-based, mouse; details: 800 nM
type IIγ PtdInsP kinase = target: T1, type IIγ PtdInsP kinase (Homo sapiens, UniProt Q8TBX8); assay: In vitro lipid kinase assay, type IIγ PtdInsP kinase; assay type: biochemical; details: even at 10 μM; data not shown
T1 sequence (Q8TBX8 1-421): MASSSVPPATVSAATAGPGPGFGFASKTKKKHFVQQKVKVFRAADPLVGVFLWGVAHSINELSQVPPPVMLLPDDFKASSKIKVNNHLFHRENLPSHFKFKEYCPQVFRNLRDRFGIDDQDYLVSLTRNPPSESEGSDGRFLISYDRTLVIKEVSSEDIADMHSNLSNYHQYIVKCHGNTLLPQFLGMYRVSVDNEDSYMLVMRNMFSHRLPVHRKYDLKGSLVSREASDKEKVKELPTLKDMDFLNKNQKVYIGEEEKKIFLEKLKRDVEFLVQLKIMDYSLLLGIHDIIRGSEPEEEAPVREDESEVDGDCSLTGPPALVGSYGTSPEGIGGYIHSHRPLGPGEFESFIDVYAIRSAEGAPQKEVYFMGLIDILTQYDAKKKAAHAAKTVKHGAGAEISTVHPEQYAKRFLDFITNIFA

p110α, sequence (P32871 whole entry): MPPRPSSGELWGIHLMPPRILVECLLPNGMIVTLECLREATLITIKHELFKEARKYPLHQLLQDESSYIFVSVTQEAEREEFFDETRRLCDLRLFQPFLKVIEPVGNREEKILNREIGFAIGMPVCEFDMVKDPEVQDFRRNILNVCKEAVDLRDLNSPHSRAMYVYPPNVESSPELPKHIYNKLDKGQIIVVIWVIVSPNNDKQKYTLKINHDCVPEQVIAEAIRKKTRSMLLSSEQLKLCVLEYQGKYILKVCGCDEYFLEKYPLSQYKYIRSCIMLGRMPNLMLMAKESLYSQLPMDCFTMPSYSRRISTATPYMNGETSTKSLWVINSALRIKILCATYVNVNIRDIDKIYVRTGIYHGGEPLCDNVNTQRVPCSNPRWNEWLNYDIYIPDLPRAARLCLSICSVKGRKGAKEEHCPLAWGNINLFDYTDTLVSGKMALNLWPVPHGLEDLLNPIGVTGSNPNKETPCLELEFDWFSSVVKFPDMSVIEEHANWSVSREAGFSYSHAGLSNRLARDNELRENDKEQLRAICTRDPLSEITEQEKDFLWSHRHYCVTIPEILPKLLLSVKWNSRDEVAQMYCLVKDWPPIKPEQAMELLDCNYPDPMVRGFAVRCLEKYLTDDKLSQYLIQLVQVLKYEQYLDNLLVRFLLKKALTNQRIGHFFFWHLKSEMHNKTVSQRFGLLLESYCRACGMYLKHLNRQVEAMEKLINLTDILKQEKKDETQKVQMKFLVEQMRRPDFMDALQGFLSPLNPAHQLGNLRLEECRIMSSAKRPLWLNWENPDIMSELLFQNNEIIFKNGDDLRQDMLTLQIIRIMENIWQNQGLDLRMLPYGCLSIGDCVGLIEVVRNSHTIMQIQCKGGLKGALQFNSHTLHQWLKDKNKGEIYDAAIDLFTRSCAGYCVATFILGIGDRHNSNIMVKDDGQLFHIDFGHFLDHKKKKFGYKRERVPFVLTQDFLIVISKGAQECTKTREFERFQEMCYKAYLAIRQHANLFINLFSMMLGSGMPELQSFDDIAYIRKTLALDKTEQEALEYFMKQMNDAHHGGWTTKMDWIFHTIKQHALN

SMILES: Oc1cccc(-c2nc(N3CCOCC3)c3oc4ncccc4c3n2)c1 [YM211103]
- Effect on serum-stimulated phosphorylation of PKB ([1]; increasing concentrations): decreased

SMILES: Nc1ccc(C(=O)Nc2cccc(-c3nc(N4CCOCC4)c4oc5ncccc5c4n3)c2)cn1 [YM201636]
- type Iα PtdInsP kinase IC50 fold greater than against PIKfyve (type Iα PtdInsP kinase): around 100 fold
- IC50 (type Iα PtdInsP kinase; read-out: type Iα PtdInsP kinase IC50, mouse enzyme, data not shown): > 2 µM
- Reduction of virus released into the medium (ecotropic MLV retrovirus): 80%
- IC50 (p110α; p110α IC50, 50 μM ATP, 100 μM PtdIns substrate): 3 µM
- p110α IC50 fold higher than for PIKfyve (p110α; same assay conditions): ~100 fold
- Decrease of PtdIns(3,5)P2 production (NIH3T3 cells [2]): 80%
- Decrease of PtdIns(4,5)P2 (NIH3T3 cells [2]): around 20%
- Effect on all other phosphoinositides identified (NIH3T3 cells [2]): remained largely unaltered
- Acidification of swollen vesicles (NIH3T3 cells [3]): poorly acidified
- Effect on PKB Ser 473 phosphorylation ([1]; 800 nM): no influence
- Effect on cell division (NIH3T3 cells [4]): does not inhibit cell division
- Inhibition of type IIγ PtdInsP kinase (type IIγ PtdInsP kinase): did not inhibit

Source: publication PMC2246419 (EMBO Reports, 2008)
